From ChEMBL document CHEMBL1123282, “Antiinflammatory activity of substituted 6-hydroxypyrimido[2,1-f]purine-2,4,8(1H,3H,9H)-triones. Atypical nonsteroidal antiinflammatory agents” (J Med Chem, 1986)

Assays:
Rattus norvegicus [1] = assay: Compound was tested in vivo for antiinflammatory activity against chronic adjuvant arthritic rat by therapeutic inhibition 2 degree paw after peroral administration of 1 mg/kg of dose; type: functional; details: route oral
[2] = Plasma level data at a dose of 20mg/kg, po after 2 hr; type: ADME, organism-based; details: read-out: Plasma level
How it was run: (§1)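 Male Lewis rats get a single iv or oral dose of the sodium salt, suspended in 0.4% (w/v) methyl cellulose. Plasma drug levels are measured by HPLC at the timed points and given as mean ± SD, n = 3.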

[3] = Plasma level data at a dose of 20mg/kg, po after 6 hr; type: ADME, organism-based; details: read-out: Plasma level; how it was run: as §1
Rattus norvegicus [4] = assay: Compound was tested in vivo for antiinflammatory activity against chronic adjuvant arthritic rat by therapeutic inhibition 2 degree paw after peroral administration of 3 mg/kg of dose; type: functional; details: route oral
[5] = Plasma level data at a dose of 20 mg/kg, iv after 0.5 hr; type: ADME, organism-based; parameters: dose 20 mg/kg, route intravenous; details: read-out: Plasma level; how it was run: as §1
[6] = Plasma level data at a dose of 20 mg/kg, iv after 12 hr; type: ADME, organism-based; parameters: dose 20 mg/kg, route intravenous; details: read-out: Plasma level; how it was run: as §1
[7] = Plasma level data at a dose of 20 mg/kg, po after 0.25 hr; type: ADME, organism-based; parameters: dose 20 mg/kg, route oral; details: read-out: Plasma level; how it was run: as §1
Rattus norvegicus [8] = assay: Compound was tested in vivo for antiinflammatory activity against chronic adjuvant arthritic rat by therapeutic inhibition 1 degree paw after peroral administration of 3 mg/kg of dose; type: functional; details: route oral
[9] = Plasma level data at a dose of 20 mg/kg, po after 1 hr; type: ADME, organism-based; parameters: dose 20 mg/kg, route oral; details: read-out: Plasma level; how it was run: as §1
[10] = Plasma level data at a dose of 20 mg/kg, iv after 6 hr; type: ADME, organism-based; parameters: dose 20 mg/kg, route intravenous; details: read-out: Plasma level; how it was run: as §1
Rattus norvegicus [11] = assay: compound was tested for antiinflammatory activity against collagen II arthritis in rats, activity% inhibition in injected paw edema; type: functional
How it was run: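 Arthritis induced in rats by injection of bovine articular cartilage type II collagen (dissolved in 0.01 M AcOH, dialysed against saline) mixed 1:1 with incomplete Freund's adjuvant. Paw inflammation checked weekly for 7 weeks. Inhibition = [Δpaw vol(collagen) − Δpaw vol(collagen + drug)]/[Δpaw vol(collagen) − Δpaw vol(ICFA control)] × 100. Bone damage scored by lateral-projection radiography; p ≤ 0.05 by Student's t-test.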

Rattus norvegicus [12] = organism: Rattus norvegicus; assay: Delayed Type hypersensitivity (DTH) is measured by increase in ear thickness 24 hours after antigen injection into pinna; type: functional
[13] = Plasma level data at a dose of 20 mg/kg, iv after 0.25 hr; type: ADME, organism-based; parameters: dose 20 mg/kg, route intravenous; details: read-out: Plasma level; how it was run: as §1
[14] = Plasma level data at a dose of 20mg/kg, po after 0.5 hr; type: ADME, organism-based; details: read-out: Plasma level; how it was run: as §1
Rattus norvegicus [15] = assay: Compound was tested for intestinal ulcerogenic effect in rats at a dose of 300 mg/kg; type: functional
How it was run: (§2)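 Normal fed rats were gavaged once daily for three consecutive days at 10–300 mg/kg and killed 24 h after the last dose. Intestines were examined for ulcers, recording incidence per group of 8 and a lesion score (±SE).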

Rattus norvegicus [16] = assay: Compound was tested for intestinal ulcerogenic effect in rats, activity expressed as lesion score at a dose of 10 mg/kg; type: functional; how it was run: as §2
Rattus norvegicus [17] = assay: Compound was tested for intestinal ulcerogenic effect in rats, activity expressed as ulcer incidence at a dose of 30 mg/kg; type: functional; how it was run: as §2
Rattus norvegicus [18] = assay: Compound was tested for gastric ulcerogenic effect in rats, activity expressed as lesion length at a dose of 10 mg/kg
Rattus norvegicus [19] = assay: Compound was tested for intestinal ulcerogenic effect in rats, activity expressed as lesion score at a dose of 300 mg/kg; type: functional; how it was run: as §2
Rattus norvegicus [20] = assay: Compound was tested for intestinal ulcerogenic effect in rats, activity expressed as lesion score at a dose of 30 mg/kg; type: functional; how it was run: as §2
Rattus norvegicus [21] = assay: Compound was tested in vivo against chronic adjuvant arthritic rat by prophylactic inhibition 1 degree paw. Relative potency with respect to (8-Benzyl-5-hydroxy-1,3-dimethyl-6-propyl-1H,8H-1,3,4b,8,9-pentaaza-fluorene-2,4,7-trione); type: functional
Rattus norvegicus [22] = assay: Compound was tested for intestinal ulcerogenic effect in rats at a dose of 100 mg/kg; type: functional; how it was run: as §2
Rattus norvegicus [23] = assay: Compound was tested for gastric ulcerogenic effect in rats, activity expressed as lesion length at a dose of 100 mg/kg
Rattus norvegicus [24] = assay: Compound was tested for gastric ulcerogenic effect in rats, activity expressed as lesion length at a dose of 300 mg/kg
Rattus norvegicus [25] = assay: Compound was tested for intestinal ulcerogenic effect in rats at a dose of 10 mg/kg; type: functional; how it was run: as §2
[26] = Plasma level data at a dose of 36 mg/kg, po after 4 hr; type: ADME, organism-based; parameters: dose 36 mg/kg, route oral; details: read-out: Plasma level
How it was run: (§3)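 Male Lewis rats given a single po dose of the sodium salt suspended in 0.4% (w/v) methyl cellulose. Plasma drug levels measured by HPLC at set times up to 12 h; values are mean ± SD, n = 3.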

[27] = Plasma level data at a dose of 36 mg/kg, po after 6 hr; type: ADME, organism-based; parameters: dose 36 mg/kg, route oral; details: read-out: Plasma level; how it was run: as §3
Rattus norvegicus [28] = assay: Compound was tested in vivo against chronic adjuvant arthritic rat by therapeutic inhibition 2 degree paw. Relative potency with respect to (8-Benzyl-5-hydroxy-1,3-dimethyl-6-propyl-1H,8H-1,3,4b,8,9-pentaaza-fluorene-2,4,7-trione); type: functional
Rattus norvegicus [29] = assay: C(compound) was tested for intestinal Ulcerogenic effect in rats at a dose of 30 mg/kg; type: functional; how it was run: as §2
Rattus norvegicus [30] = assay: Compound was tested in vivo for antiinflammatory activity against chronic adjuvant arthritic rat by therapeutic percentage inhibition 1 degree paw after peroral administration of 3.3 mg/kg of dose; type: functional; details: route oral
Rattus norvegicus [31] = organism: Rattus norvegicus; assay: Delayed Type hypersensitivity (DTH) is measured by increase in ear thickness 24 hours after antigen injection into pinna (10E-3); type: functional
[32] = Plasma level data at a dose of 36 mg/kg, iv after 4 hr; type: ADME, organism-based; parameters: dose 36 mg/kg, route intravenous; details: read-out: Plasma level; how it was run: as §1
[33] = Plasma level data at a dose of 36 mg/kg, iv after 0.25 hr; type: ADME, organism-based; parameters: dose 36 mg/kg, route intravenous; details: read-out: Plasma level; how it was run: as §1
[34] = Plasma level data at a dose of 36 mg/kg, po after 0.25 hr; type: ADME, organism-based; parameters: dose 36 mg/kg, route oral; details: read-out: Plasma level; how it was run: as §1
[35] = Plasma level data at a dose of 36 mg/kg, po after 2 hr; type: ADME, organism-based; parameters: dose 36 mg/kg, route oral; details: read-out: Plasma level; how it was run: as §3
[36] = Plasma level data at a dose of 36 mg/kg, po after 1 hr; type: ADME, organism-based; parameters: dose 36 mg/kg, route oral; details: read-out: Plasma level; how it was run: as §1
Rattus norvegicus [37] = assay: Compound was tested for intestinal Ulcerogenic effect in rats at a dose of 300 mg/kg; type: functional; how it was run: as §2
Rattus norvegicus [38] = assay: Compound was tested in vivo for antiinflammatory activity against chronic adjuvant arthritic rat by therapeutic percentage inhibition 1 degree paw after peroral administration of 10 mg/kg of dose; type: functional; details: route oral
Rattus norvegicus [39] = assay: Compound was tested in vivo for antiinflammatory activity against chronic adjuvant arthritic rat by therapeutic percentage inhibition 2 degree paw after peroral administration of 10 mg/kg of dose; type: functional; details: route oral
[40] = Plasma level data at a dose of 36 mg/kg, iv after 12 hr; type: ADME, organism-based; parameters: dose 36 mg/kg, route intravenous; details: read-out: Plasma level; how it was run: as §1
Rattus norvegicus [41] = assay: Compound was tested in vivo for antiinflammatory activity against chronic adjuvant arthritic rat by therapeutic percentage inhibition 2 degree paw after peroral administration of 3.3 mg/kg of dose; type: functional; details: route oral
[42] = Plasma level data at a dose of 36 mg/kg, po after 12 hr; type: ADME, organism-based; parameters: dose 36 mg/kg, route oral; details: read-out: Plasma level; how it was run: as §3
[43] = Plasma level data at a dose of 36 mg/kg, iv after 6 hr; type: ADME, organism-based; parameters: dose 36 mg/kg, route intravenous; details: read-out: Plasma level; how it was run: as §1
[44] = Plasma level data at a dose of 36 mg/kg, iv after 1 hr; type: ADME, organism-based; parameters: dose 36 mg/kg, route intravenous; details: read-out: Plasma level; how it was run: as §1
Rattus norvegicus [45] = assay: Compound was tested for intestinal Ulcerogenic effect in rats, activity expressed as ulcer incidence at a dose of 300 mg/kg; type: functional; how it was run: as §2

## CC(C)=CCc1c(O)n(Cc2ccccc2)c2nc3c(c(=O)n(C)c(=O)n3C)n2c1=O
Rattus norvegicus [1]
  inhibition in vivo at 1 mg/kg: 37%
[2]
  concentration at 2 h: 21900 ng/mL
[3]
  concentration at 6 h: 37000 ng/mL
Rattus norvegicus [4]
  inhibition in vivo at 3 mg/kg: 51%
[5]
  concentration at 0.5 h: 78600 ng/mL
[6]
  concentration at 12 h: 10600 ng/mL
[7]
  concentration at 0.25 h: 2400 ng/mL
Rattus norvegicus [8]
  inhibition in vivo at 3 mg/kg: 22%
[9]
  concentration at 1 h: 17300 ng/mL
[10]
  concentration at 6 h: 35100 ng/mL
Rattus norvegicus [11]
  Inhibition: 0%
Rattus norvegicus [12]
  DTH: 0.0582 mm
[13]
  concentration at 0.25 h: 95100 ng/mL
[14]
  concentration at 0.5 h: 10800 ng/mL

## CC(C)=CCc1c(O)n(Cc2ccc(F)cc2)c2nc3c(c(=O)n(C)c(=O)n3C)n2c1=O
Rattus norvegicus [15]
  Ulcer incidence: 2 number/group
Rattus norvegicus [16]
  Lesion length: 0 mm rat-1
Rattus norvegicus [17]
  Ulcer incidence: 0 number/group
Rattus norvegicus [18]
  Length: 0 mm rat-1
Rattus norvegicus [19]
  Lesion length: 0.2 mm rat-1
Rattus norvegicus [20]
  Lesion length: 0 mm rat-1
Rattus norvegicus [21]
  Relative potency: 1.1
Rattus norvegicus [22]
  Ulcer incidence: 0 number/group
Rattus norvegicus [23]
  Length: 0.1 mm rat-1
Rattus norvegicus [24]
  Length: 3 mm rat-1
Rattus norvegicus [25]
  Ulcer incidence: 0 number/group

## CCCc1c(O)n(Cc2ccc(F)cc2)c2nc3c(c(=O)n(C)c(=O)n3C)n2c1=O
[26]
  concentration at 4 h: 41800 ng/mL
[27]
  concentration at 6 h: 21000 ng/mL
Rattus norvegicus [28]
  Relative potency: 0.9
Rattus norvegicus [29]
  Ulcer incidence: 0 number/group
Rattus norvegicus [30]
  inhibition in vivo at 3.3 mg/kg: 7%
Rattus norvegicus [31]
  DTH: 34.1 10e-3mm
[32]
  concentration at 4 h: 72400 ng/mL
[33]
  concentration at 0.25 h: 140000 ng/mL
[34]
  concentration at 0.25 h: 20000 ng/mL
[35]
  concentration at 2 h: 66100 ng/mL
[36]
  concentration at 1 h: 23100 ng/mL
Rattus norvegicus [37]
  Ulcer incidence: 0 number/group
Rattus norvegicus [38]
  inhibition in vivo at 10 mg/kg: 27%
Rattus norvegicus [39]
  inhibition in vivo at 10 mg/kg: 38%
[40]
  concentration at 12 h: 88300 ng/mL
Rattus norvegicus [41]
  inhibition in vivo at 3.3 mg/kg: 30%
[42]
  concentration at 12 h: 35900 ng/mL
[43]
  concentration at 6 h: 78300 ng/mL
[44]
  concentration at 1 h: 107000 ng/mL
Rattus norvegicus [45]
  Ulcer incidence: 0 number/group
